Data published in article PMC9722545 (Structure (London, England : 1993), 2022).

Assays:
CDK2 and CDK1 = conditions: no cyclins present; ref Wood et al., 2019; cited from earlier work
[1] = tested on: tumor cell lines harbouring FBXW7−/− mutations; conditions: FBXW7−/− versus FBXW7 wild-type tumor cell lines; ref O’Brien et al. (2022); cited from earlier work
CDK11 Gly223Ala (G223A) = CDK11 Gly223Ala (G223A) (Homo sapiens, UniProt P21127, G579A); test: ITC binding of OTS964 to CDK11 Gly223Ala
CDK2-cyclin A Wild-type = CDK2-cyclin A Wild-type (Homo sapiens, UniProt P24941); test: ITC binding of OTS964 to CDK2-cyclin A wild-type; conditions: for Kd: mean ± SD
[2] = target: CDK11 Wild-type (CDK11B residues 72–380) (Homo sapiens, UniProt P21127); test: ITC binding of OTS964 to CDK11 wild-type
CDK11 Wild-type (CDK11B residues 72–380), sequence (P21127 428-736): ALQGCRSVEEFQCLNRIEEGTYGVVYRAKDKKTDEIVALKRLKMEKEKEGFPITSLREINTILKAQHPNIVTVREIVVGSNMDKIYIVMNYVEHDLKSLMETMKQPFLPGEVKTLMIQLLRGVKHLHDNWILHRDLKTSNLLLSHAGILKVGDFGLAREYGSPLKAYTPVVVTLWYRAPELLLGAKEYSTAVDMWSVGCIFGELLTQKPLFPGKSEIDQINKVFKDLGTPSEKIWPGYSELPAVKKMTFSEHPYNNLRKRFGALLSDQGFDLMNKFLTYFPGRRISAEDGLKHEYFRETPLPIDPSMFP

CDK2 Ala144Gly (A144G) = CDK2 Ala144Gly (A144G) (Homo sapiens, UniProt P24941, A144G); test: ITC binding of OTS964 to CDK2 Ala144Gly
How it was run: (§1)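 Human CDK2 (res. 1–298, wild-type or point mutant) is expressed as a GST-PreScission fusion with yeast CAK1 in E. coli BL21(DE3), then tag-cleaved and gel-filtered, with no cyclin. ITC at 25°C in 25 mM HEPES pH 7.5, 250 mM NaCl, 1 mM DTT, 2.0% DMSO: 2250 μM test compound into 150 μM kinase, 38×1 μL injections 180 s apart.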

CDK11 Met160Phe (M160F) = CDK11 Met160Phe (M160F) (Homo sapiens, UniProt P21127, M516F); test: ITC binding of OTS964 to CDK11 Met160Phe
CDK11 Met160Phe (M160F), sequence (P21127 428-736 M516F): as the sequence (P21127 428-736) above, with M89F counted along it

CDK7 = conditions: KINOMEscan panel of CDKs; ref Lin et al., 2019; cited from earlier work
CDK11 G223A/E89G/M160F = CDK11 G223A/E89G/M160F (Homo sapiens, UniProt P21127, E445G/G579A/M516F); test: ITC binding of OTS964 to CDK11 triple mutant
CDK11 G223A/E89G/M160F, sequence (P21127 428-736 E445G/M516F/G579A): as the sequence (P21127 428-736) above, with E18G, M89F, G152A counted along it

CDK2 Gly11Glu (G11E) = CDK2 Gly11Glu (G11E) (Homo sapiens, UniProt P24941, G11E); test: ITC binding of OTS964 to CDK2 Gly11Glu
How it was run: as §1

other CDKs = conditions: ref Lin et al., 2019, cited from earlier work
[3] = target: CDK2-cyclin A Gly11Glu (G11E) (Homo sapiens, UniProt P24941, G11E); test: ITC binding of OTS964 to CDK2 Gly11Glu-cyclin A
CDK11 Glu89Gly (E89G) = CDK11 Glu89Gly (E89G) (Homo sapiens, UniProt P21127, E445G); test: ITC binding of OTS964 to CDK11 Glu89Gly
CDK11 Glu89Gly (E89G), sequence (P21127 428-736 E445G): as the sequence (P21127 428-736) above, with E18G counted along it

CDK2 Wild-type = CDK2 Wild-type (Homo sapiens, UniProt P24941); test: ITC binding of OTS964 to CDK2 wild-type
How it was run: as §1

CDK11 Gly223Ser = CDK11 Gly223Ser (Homo sapiens, UniProt P21127, G579S); test: ITC binding of OTS964 to CDK11 Gly223Ser
CDK11 Gly223Ser, sequence (P21127 428-736 G579S): as the sequence (P21127 428-736) above, with G152S counted along it

[4] = target: CDK2-cyclin A Phe80Met (F80M) (Homo sapiens, UniProt P24941, F80M); test: ITC binding of OTS964 to CDK2 Phe80Met-cyclin A
[5] = target: CDK2-cyclin A Ala144Gly (A144G) (Homo sapiens, UniProt P24941, A144G); test: ITC binding of OTS964 to CDK2 Ala144Gly-cyclin A
CDK2 Phe80Met (F80M) = CDK2 Phe80Met (F80M) (Homo sapiens, UniProt P24941, F80M); test: ITC binding of OTS964 to CDK2 Phe80Met
How it was run: as §1

[6] = ITC, CDK2 wild-type with cyclin A
[7] = ITC, CDK2 Gly11Glu with cyclin A
[8] = ITC, CDK2 Phe80Met with cyclin A
[9] = ITC, CDK2 Ala144Gly with cyclin A

CDK11 Gly223Ala (G223A), sequence (P21127 428-736 G579A): as the sequence (P21127 428-736) above, with G152A counted along it

For Cc1ncc(-c2ccnc(Nc3ccc(S(C)(=O)=O)cc3)n2)n1C(C)C [AZD5438], the “difference in affinity between CDK2 and CDK1” value (CDK2 and CDK1) is listed as ~ 170 X.

For Cc1cc(O)c(-c2ccc(C(C)CN(C)C)cc2)c2c1[nH]c(=O)c1sccc12 (stereo not drawn) [OTS964], the “sensitivity to OTS964 treatment” value [1] is listed as “more sensitive”, the Kd (CDK11 Gly223Ala (G223A)) is listed as 31.7 ± 13.8 nM and the “enhancement of binding of CDK2 to OTS964 in the presence versus absence of cyclin A” value (CDK2-cyclin A Wild-type; ITC KD) is listed as 7 fold. The “N (sites)” value (CDK2-cyclin A Wild-type; ITC, 25°C, CDK2 wild-type with cyclin A) was 1.00 sites, the ΔH (CDK2-cyclin A Wild-type; [6]) was -8.64 ± 1.06 kcal/mol and the ΔS (CDK2-cyclin A Wild-type; [6]) was −2.64 ± 2.99 cal/mol/K. The ΔG (CDK2-cyclin A Wild-type; ITC, CDK2 wild-type with cyclin A, ΔG = ΔH − TΔS) was -7.85 ± 0.18 kcal/mol, the Kd (CDK2-cyclin A Wild-type; ITC, 25°C, CDK2 wild-type with cyclin A, n=2) was 1820 ± 500 nM and the Kd (CDK2-cyclin A Wild-type; ITC, CDK2 in the presence of cyclin A) was 1800 ± 500 nM. The Kd [2] was 65.4 ± 18 nM, the Kd (CDK2 Ala144Gly (A144G)) was 16000 ± 4600 nM and the “N (sites)” value (CDK2 Ala144Gly (A144G); ITC, 25°C, CDK2 Ala144Gly, no cyclin) was 0.554 sites. The ΔH (CDK2 Ala144Gly (A144G); ITC, CDK2 Ala144Gly, no cyclin) was -10.6 ± 1.2 kcal/mol, the ΔS (CDK2 Ala144Gly (A144G); ITC, CDK2 Ala144Gly, no cyclin) was −13.4 ± 4.5 cal/mol/K and the ΔG (CDK2 Ala144Gly (A144G); ITC, CDK2 Ala144Gly, no cyclin, ΔG = ΔH − TΔS) was -6.56 ± 0.17 kcal/mol. The Kd (CDK11 Met160Phe (M160F)) was 556 ± 26 nM, the “more potent against CDK11 than against CDK7” value (CDK7) was 10 X and the Kd (CDK11 G223A/E89G/M160F) was 320 ± 66 nM. For the same molecule, the Kd (CDK2 Gly11Glu (G11E)) was 6820 ± 530 nM, the “N (sites)” value (CDK2 Gly11Glu (G11E); ITC, 25°C, CDK2 Gly11Glu, no cyclin) was 0.866 sites and the ΔH (CDK2 Gly11Glu (G11E); ITC, CDK2 Gly11Glu, no cyclin) was -9.45 ± 0.32 kcal/mol. The ΔS (CDK2 Gly11Glu (G11E); ITC, CDK2 Gly11Glu, no cyclin) was −8.05 ± 1.23 cal/mol/K, the ΔG (CDK2 Gly11Glu (G11E); ITC, CDK2 Gly11Glu, no cyclin, ΔG = ΔH − TΔS) was -7.05 ± 0.05 kcal/mol and the “binding to other CDKs tested” value (other CDKs; KINOMEscan panel of CDKs) was “no apparent binding”. For the same molecule, the Kd (other CDKs; other CDKs) was greater than 3000 nM, the “higher affinity for CDK11 than other CDKs” value (other CDKs) was “at least 75 fold” and the Kd [3] was 621 ± 16 nM. The “N (sites)” value ([3]; ITC, 25°C, CDK2 Gly11Glu with cyclin A) was 1.16 sites, the ΔH [3, 7] was -7.13 ± 0.21 kcal/mol and the ΔS [3, 7] was 4.48 ± 0.76 cal/mol/K. For the same molecule, the ΔG ([3]; ITC, CDK2 Gly11Glu with cyclin A, ΔG = ΔH − TΔS) was -8.47 ± 0.02 kcal/mol, the Kd (CDK11 Glu89Gly (E89G)) was 50.9 ± 3.3 nM and the Kd (CDK2 Wild-type) was 16300 ± 1700 nM. For the same molecule, the “weaker binding than monomeric CDK11” value (CDK2 Wild-type; ITC KD, CDK2 without cyclin vs monomeric CDK11) was ~ 250 fold, the “N (sites)” value (CDK2 Wild-type; ITC, 25°C, CDK2 wild-type, no cyclin) was 0.704 sites and the ΔH (CDK2 Wild-type; ITC, CDK2 wild-type, no cyclin) was -9.12 ± 0.60 kcal/mol. For the same molecule, the ΔS (CDK2 Wild-type; ITC, CDK2 wild-type, no cyclin) was −8.66 ± 1.80 cal/mol/K, the ΔG (CDK2 Wild-type; ITC, CDK2 wild-type, no cyclin, ΔG = ΔH − TΔS) was -6.54 ± 0.06 kcal/mol and the Kd (CDK11 Gly223Ser) was 853 ± 56 nM. The Kd [4] was 4980 ± 440 nM, the “N (sites)” value ([4]; ITC, 25°C, CDK2 Phe80Met with cyclin A) was 1.28 sites and the ΔH [4, 8] was -9.69 ± 0.08 kcal/mol. The ΔS [4, 8] was −8.23 ± 0.44 cal/mol/K, the ΔG ([4]; ITC, CDK2 Phe80Met with cyclin A, ΔG = ΔH − TΔS) was -7.24 ± 0.05 kcal/mol and the Kd [5] was 3030 ± 150 nM. For the same molecule, the “N (sites)” value ([5]; ITC, 25°C, CDK2 Ala144Gly with cyclin A) was 1.04 sites, the ΔH [5, 9] was -6.92 ± 0.01 kcal/mol and the ΔS [5, 9] was 2.04 ± 0.11 cal/mol/K. For the same molecule, the ΔG ([5]; ITC, CDK2 Ala144Gly with cyclin A, ΔG = ΔH − TΔS) was -7.53 ± 0.03 kcal/mol, the Kd (CDK2 Phe80Met (F80M)) was 32400 ± 1900 nM and the “N (sites)” value (CDK2 Phe80Met (F80M); ITC, 25°C, CDK2 Phe80Met, no cyclin) was 0.804 sites. The ΔS (CDK2 Phe80Met (F80M); ITC, CDK2 Phe80Met, no cyclin) was −19.1 ± 1.1 cal/mol/K and the ΔG (CDK2 Phe80Met (F80M); ITC, CDK2 Phe80Met, no cyclin, ΔG = ΔH − TΔS) was 17.5 ± 0.6 kcal/mol.
